This note sets out measurements from ChEMBL document CHEMBL4673181, “An investigation of the antileishmanial properties of semi-synthetic saponins” (RSC Med Chem, 2020).

Usually inhibition stands for the drop in the measured response relative to a control, in per cent.

Assay [1] relates to Leishmania mexicana. As to the kind of experiment: Antileishmanial activity against axenic amastigote stage of Leishmania mexicana (MNYC/BZ/62/M379) assessed as inhibition of parasite proliferation at 50 uM incubated for 24 hrs by alamar blue dye based fluorescence analysis. Format: functional. An outline of the steps:
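Primary single-point screen at 50 μM, in duplicate. Axenic L. mexicana amastigotes at 4x10⁵ mL⁻¹ incubated with compound 24 h at 33 °C in sealed plates, then alamarBlue for a further 24 h at the same temperature. Viability read by fluorescence at 560/600 nm against amphotericin B (50 μM) and DMSO controls.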
A general note: Resazurin is reduced to fluorescent resorufin, in cell work by metabolically active cells.

The test system of assay [2] is Leishmania mexicana. Briefly: Antileishmanial activity against axenic amastigote stage of Leishmania mexicana (MNYC/BZ/62/M379) assessed as induction of parasite killing incubated for 24 hrs by alamar blue dye based fluorescence analysis. It counts as functional. As to conditions: read-out: ED50 (the source's name). The essentials: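 L. mexicana axenic amastigotes (from promastigotes by pH/temperature shift; Schneider's with 20% HIFBS) at 4x10⁵ mL⁻¹, exposed to three-fold dilutions from 50 μM to 0.21 μM for 24 h at 33 °C in sealed plates. alamarBlue then added for another 24 h, fluorescence read at 560/600 nm. Amphotericin B (50 μM) positive, DMSO negative control. Duplicates on four occasions, EC₅₀ fitted.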

A value given as a limit tells only on which side of the number the result lay.

For `CC1(C)CC[C@]2(C(=O)OCc3ccccc3)CC[C@]3(C)C(=CC[C@@H]4[C@@]5(C)CC[C@H](O)[C@@](C)(CO)[C@@H]5CC[C@]43C)[C@@H]2C1`, the inhibition at 50 µM in assay [1] was ≥ 95%. Moreover, the EC50 in assay [2] is > 50 µM. On to `CC1(C)CC[C@]2(C(=O)OCc3ccccc3[N+](=O)[O-])CC[C@]3(C)C(=CC[C@@H]4[C@@]5(C)CC[C@H](O)[C@@](C)(CO)[C@@H]5CC[C@]43C)[C@@H]2C1`, for which, in assay [1], the inhibition at 50 µM is ≥ 95%. The EC50 in assay [2] is > 50 µM. With `CC1(C)CC[C@]2(C(=O)OCCC3OCCCO3)CC[C@]3(C)C(=CC[C@@H]4[C@@]5(C)CC[C@H](O)[C@@](C)(CO)[C@@H]5CC[C@]43C)[C@@H]2C1`, in assay [1], the inhibition at 50 µM is ≥ 95%. The EC50 in assay [2] was > 50 µM. For `CC1(C)CC[C@]2(C(=O)O)CC[C@]3(C)C(=CC[C@@H]4[C@@]5(C)CC[C@H](O[C@@H]6OC[C@H](O)[C@H](O)[C@H]6O)[C@@](C)(CO)[C@@H]5CC[C@]43C)[C@@H]2C1` the same measures were ≥ 95% and > 50 µM. For `CC1(C)CC[C@]2(NC(=O)NCCN3CCCC3)CC[C@]3(C)C(=CC[C@@H]4[C@@]5(C)CC[C@@H]6OC(C)(C)OC[C@@]6(C)[C@@H]5CC[C@]43C)[C@@H]2C1`, the inhibition at 50 µM in assay [1] was ≥ 95%. Besides, the EC50 in assay [2] was > 50 µM. In the case of `CCOC(=O)[C@]12CCC(C)(C)C[C@H]1C1=CC[C@@H]3[C@@]4(C)CC[C@H](O)[C@@](C)(CO)[C@@H]4CC[C@@]3(C)[C@]1(C)CC2`, in assay [1], the inhibition at 50 µM was ≥ 95%. In assay [2], the EC50 is > 50 µM. Regarding `CC1(C)CC[C@]2(CO)CC[C@]3(C)C(=CC[C@@H]4[C@@]5(C)CC[C@@H]6O[C@H]([C@H](O)[C@@H](O)[C@@H](O)CO)OC[C@@]6(C)[C@@H]5CC[C@]43C)[C@@H]2C1`, the inhibition at 50 µM in assay [1] is ≥ 95%.

As to `COC(=O)[C@]12CCC(C)(C)C[C@H]1C1=CC[C@@H]3[C@@]4(C)CC[C@@H]5O[C@H](CC6O[C@H]([C@H](C)O)[C@@H](O)[C@@H]6O)OC[C@@]5(C)[C@@H]4CC[C@@]3(C)[C@]1(C)CC2` (some centres not stated), the inhibition at 50 µM in assay [1] was ≥ 95%. In assay [2], the EC50 is > 50 µM. Regarding `C[C@H]1O[C@H](C[C@@H]2OC[C@@]3(C)[C@@H]4CC[C@]5(C)[C@H](CC=C6[C@@H]7CC(C)(C)CC[C@]7(C(=O)O)CC[C@]65C)[C@@]4(C)CC[C@@H]3O2)[C@H](O)[C@@H](O)[C@@H]1O`, the inhibition at 50 µM in assay [1] was ≥ 95%. In addition, the EC50 in assay [2] was > 50 µM. For the compound `CC1(C)CC[C@]2(NC(=O)N3CCC[C@H]3CN3CCCC3)CC[C@]3(C)C(=CC[C@@H]4[C@@]5(C)CC[C@@H]6OC(C)(C)OC[C@@]6(C)[C@@H]5CC[C@]43C)[C@@H]2C1`, in assay [1], the inhibition at 50 µM was ≥ 95%. The EC50 in assay [2] was > 50 µM. For `CC1(C)CC[C@]2(NC(=O)NCCN)CC[C@]3(C)C(=CC[C@@H]4[C@@]5(C)CC[C@@H]6OC(C)(C)OC[C@@]6(C)[C@@H]5CC[C@]43C)[C@@H]2C1` the same measures were ≥ 95% and > 50 µM. For `CC1(C)CC[C@]2(CO)CC[C@]3(C)C(=CC[C@@H]4[C@@]5(C)CC[C@@H]6O[C@H]([C@H](O)[C@@H](O)[C@H](O)CO)OC[C@@]6(C)[C@@H]5CC[C@]43C)[C@@H]2C1`, the inhibition at 50 µM in assay [1] is ≥ 95%. For the same compound, the EC50 in assay [2] was > 50 µM.

Regarding `CC1(C)CC[C@]2(NC(=O)O)CC[C@]3(C)C(=CC[C@@H]4[C@@]5(C)CC[C@@H]6O[C@H](C[C@H]7O[C@H](CO)[C@@H](O)[C@H](O)[C@@H]7O)OC[C@@]6(C)[C@@H]5CC[C@]43C)[C@@H]2C1`, in assay [1], the inhibition at 50 µM was ≥ 95%. In assay [2], the EC50 was > 50 µM.

Regarding `CC1(C)CC[C@]2(CO)CC[C@]3(C)C(=CC[C@@H]4[C@@]5(C)CC[C@@H]6O[C@H]([C@H](O)[C@@H](O)[C@H](O)[C@H](O)CO)OC[C@@]6(C)[C@@H]5CC[C@]43C)[C@@H]2C1`, in assay [1], the inhibition at 50 µM is ≥ 95%. Further, the EC50 in assay [2] was > 50 µM.
